Assay results: article PMC9989235 (Iranian Journal of Medical Sciences, 2023)

Columns and labels:
[1] = DPPH radical scavenging assay; conditions: mean±SD
Procedure, shortened: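 Test compound in methanol at 50, 75 and 100 was added to 0.005% (w/v) DPPH in methanol. Incubation was 45 min at room temperature, with absorbance read at 517 nm against a blank. Inhibition (%) = [(controlA − sampleA)/[…]]×100, where the control held all reagents except the test compound. Triplicate runs; IC50 taken from a fitted line to the plot.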

Giardia intestinalis = assay: In vitro bioassay of antigiardial activity; type: cell-based; conditions: Giardia duodenalis, read-out: Antigiardial activity, IC50, Giardia intestinalis
[2] = tested on: selected bacteria strains; assay: Disc diffusion method, overall statements on the selected bacteria strains; type: cell-based; conditions: selected Gram-positive and Gram-negative strains, inhibition zones
Procedure, shortened: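 Clinical isolates from Kirkuk Hospital were cultured on agar in Petri dishes. Test compound was dissolved in DMSO at 60 µg/mL, with DMSO alone tested alongside. Plates were incubated 24 h at 37 °C, pH 7.4±0.2. Inhibition-zone diameter around the disc was scored: − none; + 10–15 mm; ++ 15–20 mm; +++ ≥20 mm.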

DPPH radical scavenging, IC50 ([1]; fitted line to a plot, triplicate)	IC50 (Giardia intestinalis) [µM]	SMILES	antibacterial activity (in words) [2]	DPPH radical scavenging, inhibition at 50 µg/mL ([1]; compound concentration 50 µg/mL, 45 min, 517 nm) [%]	DPPH radical scavenging, inhibition at 75 µg/mL ([1]; compound concentration 75 µg/mL, 45 min, 517 nm) [%]	DPPH radical scavenging, inhibition at 100 µg/mL ([1]; compound concentration 100 µg/mL, 45 min, 517 nm) [%]
ns (No scavenging activity)	3.71 ± 0.27	Cc1ncc([N+](=O)[O-])n1CCO [Metronidazole]	no antibacterial activity			
		O=C1O[C@H]([C@@H](O)CO)C(O)=C1O [Ascorbic acid]		78.01±0.75	81.01±0.85	84.21±0.41
